Results from different studies.
Lines come from different studies, so protocols differ.
Target: Serine/threonine-protein kinase Sgk3 (SGK3, Homo sapiens, UniProt Q96BR1)
Sequence (Q96BR1 1-496, as in one of the studies): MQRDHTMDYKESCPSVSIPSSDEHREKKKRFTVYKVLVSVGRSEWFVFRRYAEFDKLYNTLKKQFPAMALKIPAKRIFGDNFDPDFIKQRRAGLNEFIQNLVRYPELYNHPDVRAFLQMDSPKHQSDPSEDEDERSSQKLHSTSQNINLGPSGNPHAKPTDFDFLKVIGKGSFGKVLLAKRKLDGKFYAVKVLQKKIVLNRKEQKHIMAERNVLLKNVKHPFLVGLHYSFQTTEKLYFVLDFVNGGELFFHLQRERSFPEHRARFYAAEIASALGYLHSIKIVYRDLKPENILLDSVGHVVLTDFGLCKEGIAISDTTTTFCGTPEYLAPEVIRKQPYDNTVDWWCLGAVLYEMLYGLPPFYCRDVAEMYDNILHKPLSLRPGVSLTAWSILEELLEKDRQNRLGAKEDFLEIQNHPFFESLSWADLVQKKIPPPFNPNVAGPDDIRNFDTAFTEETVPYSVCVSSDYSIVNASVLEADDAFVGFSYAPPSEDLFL

| SMILES | observed | action | method | tested at | measurement | value |
| --- | --- | --- | --- | --- | --- | --- |
| O=c1[nH]c2ccccc2n1C1CCN(Cc2ccc(-c3[nH]c4cc5ncnc5cc4nc3-c3ccccc3)cc2)CC1 | cell-free assay |  |  | 0.5 µM | remaining signal | 108% |
| COc1cc(Nc2ncc(F)c(Nc3ccc4c(n3)NC(=O)C(C)(C)O4)n2)cc(OC)c1OC | binding |  |  | 10 µM | inhibition | 52% |
| Cn1cc(-c2cccc(N3CCc4c(sc5c4CC(C)(C)C5)C3=O)c2CO)cc(Nc2ccncn2)c1=O | enzyme activity | inhibitor |  | 1 µM | inhibition | 5% |
| COc1ncccc1-c1cnn2ccc(N3CCN(C(=O)OC(C)C)CC3)nc12 | binding |  | competition with immobilised ligand | 1 µM | remaining binding | 100% |
| CC(C)(C)c1cc(C=C(C#N)C#N)cc(Br)c1O | enzyme activity | inhibitor |  | 0.5 µM | remaining activity | 97.7% |
| Cn1cc(-c2cc(F)cc(N3CCn4c(cc5c4CCCC5)C3=O)c2CO)cc(Nc2ccc(N3CCN(C4COC4)CC3)cn2)c1=O | enzyme activity | inhibitor |  | 0.1 µM | inhibition | 14% |
| Cn1cncc1[C@](O)(COc1ccc(C#N)cc1-c1ccc(OC(F)(F)F)cc1)c1ccc(C#N)cc1 | cell-free assay |  | competition with immobilised ligand | 1 µM | remaining binding | 100% |
| Nc1ncc(-c2nc(N3CCOCC3)nc(N3CCOCC3)n2)c(C(F)F)n1 | binding |  | competition with immobilised ligand | 10 µM | remaining binding | 44% |
| Cc1nn(C)cc1-c1nc2c(N3CCN(Cc4ccc(Cl)cc4)CC3)c(Cl)cnc2[nH]1 | binding |  | competition with immobilised ligand | 1 µM | remaining binding | 100% |
